# Assay outcomes from PubChem.
# KCNK3 inh – human KCNK3 channel inhibition, primary screen | 340,000 compounds, 0.84% hits | B-score at 10 µM | AID 602410 | CHO-KCNK3 thallium flux, FluxOR fluorescence; active compounds read low | O14649;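 active = B-score under library mean minus 4 SD, starting fluorescence ratio at most library mean plus 5 SD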;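 also: more negative B-score means stronger inhibition of thallium flux through KCNK3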
# KCNK9 inh – human KCNK9 channel inhibition. 310,000 compounds, 1.2% hits. HEK293 KCNK9, FluxOR thallium flux fluorescence; active compounds read low. B-score at 10 µM. Q9NPC2;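 active = ratio B-score over 3 SD below the library mean, with starting fluorescence within 5 SD of its mean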;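 also: negative B-score means less thallium flux so channel inhibition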
# KCNQ1 act – human KCNQ1 channel potentiation or activation. P51787. 310,000 compounds, 0.35% hits. B-score at 10 µM. CHO-K1 KCNQ1, thallium flux FluxOR fluorescence; active compounds read high;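 active = fluorescence ratio B-score, a plate-corrected score, at least three library SD, with initial intensity B-score within 5 SD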
#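 Assay system: CHO-K1 cells stably expressing KCNQ1; Medium: assay buffer with matched DMSO; Also added: K+/Tl+ depolarizing stimulus; Dosing: single dose; Timing: dye 90 min, compound 20 min, room temperature; Measured by: kinetic FluxOR thallium fluorescence, 10-s 1-Hz baseline, 110-s post-stimulus read; Read-out: peak-minus-minimum fluorescence over initial fluorescence, negative-control normalized, B-scored.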
# hERG protect – hERG (human) protection from proarrhythmic block | activation (rescue from dofetilide block), less the hit threshold, % at 10 µM | AID 1511 | 310,000 compounds, 0.51% hits | Q12809 | CHO-hERG, FluxOR thallium flux, dofetilide IC70 present;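 active = activation above the mean of controls blocked by dofetilide plus 5 SD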;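 also: thallium influx through hERG after potassium depolarization seen as dye fluorescence rise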
# Target sequence (Q12809 whole entry, looked up): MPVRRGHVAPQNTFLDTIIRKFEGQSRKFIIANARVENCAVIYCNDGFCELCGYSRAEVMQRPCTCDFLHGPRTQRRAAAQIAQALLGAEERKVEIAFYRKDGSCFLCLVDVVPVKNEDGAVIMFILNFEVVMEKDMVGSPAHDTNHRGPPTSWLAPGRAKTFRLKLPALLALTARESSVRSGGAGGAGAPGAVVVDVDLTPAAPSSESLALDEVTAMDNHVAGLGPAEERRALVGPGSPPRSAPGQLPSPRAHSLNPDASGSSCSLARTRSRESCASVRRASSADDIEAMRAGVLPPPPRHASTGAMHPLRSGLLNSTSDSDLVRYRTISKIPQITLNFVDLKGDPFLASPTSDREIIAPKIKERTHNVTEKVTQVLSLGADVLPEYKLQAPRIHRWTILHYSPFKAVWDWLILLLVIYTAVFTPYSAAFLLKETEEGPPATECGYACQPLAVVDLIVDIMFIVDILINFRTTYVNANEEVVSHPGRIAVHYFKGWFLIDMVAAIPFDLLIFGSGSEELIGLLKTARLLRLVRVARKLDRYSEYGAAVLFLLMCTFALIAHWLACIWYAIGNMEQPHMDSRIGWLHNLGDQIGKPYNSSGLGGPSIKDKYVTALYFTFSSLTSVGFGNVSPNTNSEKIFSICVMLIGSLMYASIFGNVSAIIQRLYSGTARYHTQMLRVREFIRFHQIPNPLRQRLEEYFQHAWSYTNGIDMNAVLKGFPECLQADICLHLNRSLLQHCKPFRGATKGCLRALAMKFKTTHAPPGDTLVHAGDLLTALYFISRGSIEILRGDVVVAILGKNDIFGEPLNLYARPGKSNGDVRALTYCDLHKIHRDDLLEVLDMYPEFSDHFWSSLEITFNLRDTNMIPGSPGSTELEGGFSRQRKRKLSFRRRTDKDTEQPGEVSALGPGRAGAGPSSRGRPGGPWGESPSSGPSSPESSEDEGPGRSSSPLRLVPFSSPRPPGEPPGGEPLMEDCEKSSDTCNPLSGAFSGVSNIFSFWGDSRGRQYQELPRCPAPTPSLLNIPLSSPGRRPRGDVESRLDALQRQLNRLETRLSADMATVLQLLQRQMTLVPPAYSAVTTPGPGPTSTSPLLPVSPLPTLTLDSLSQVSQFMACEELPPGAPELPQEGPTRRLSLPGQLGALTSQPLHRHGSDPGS
# Kir21 block – blocks the mouse Kir2.1 inward-rectifier potassium channel; HEK293-Kir2.1, FluxOR thallium flux fluorescence; active compounds read low; 310,000 compounds, 0.85% hits; P35561; B-score at 10 µM;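 active = fluorescence ratio B-score at or below minus 3 SD of library scores, with starting-brightness B-score within 2 SD, cut at about -4.2 in these data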;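 also: channel flux triggered by added potassium and thallium sulfate stimulus; B-score of peak minus minimum fluorescence over baseline after thallium stimulus; more negative B-score means stronger Kir2.1 block with less thallium influx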
# KCNQ1 block – inhibitors of human KCNQ1 potassium channel; P51787; CHO-K1 KCNQ1, FluxOR thallium flux fluorescence; active compounds read high; B-score at 10 µM; 310,000 compounds, 1.3% hits; AID 2642;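 active = compounds whose thallium flux B-score, printed positive for inhibition, exceeds three library SD while starting fluorescence stays within three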;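 also: channel opened by potassium depolarization with thallium stimulus after 20 min compound exposure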
# Starred values were filed as active, the others as inactive; i = inactive; nt = no result shown. Compounds with a hit are over-represented: about 3.7% of the library has one in this group of screens.
SMILES,KCNK3 inh,KCNK9 inh,KCNQ1 act,hERG protect,Kir21 block,KCNQ1 block
O=C(COC(=O)c1ccco1)Nc1nc2ccccc2s1,i,i,i,7.3*,0.03,i
CCOc1cc(CNCCCN2CCOCC2)cc(Br)c1OCc1ccccc1Cl,i,i,i,-33,-6.3*,i
Cc1sc2nc(C(C)C)nc(SCC(=O)NCc3ccco3)c2c1C,i,i,12*,8.7*,-2.9,i
Cc1ccc(C)c(NS(=O)(=O)c2ccccc2C)c1,i,i,i,-8,-3.7,i
O=C(Nc1cccc(Cl)c1N1CCCC1)c1cccc(-c2cc3ccccc3oc2=O)c1,i,-7.1*,i,-8,-1.8,i
CC(=O)Nc1ccc(S(=O)(=O)N[C@@H](C)C(=O)OCc2ccc(Cl)cc2)cc1,i,i,i,-6,0.98,i
COc1ccc(CNCCC(c2ccc(OC(C)C)cc2)c2ccccc2OC)cc1OC (stereo not drawn),i,i,i,-16,-3.3,i
Cc1ccc(CN(CC(O)COc2cccc3[nH]cc(C)c23)C(C)(C)C)cc1 (stereo not drawn),i,i,i,-7,-1.9,i
O=C(NCCCl)Nc1ccccc1OCCOc1ccccc1NC(=O)NCCCl,i,-7*,i,-9,1.1,i
COc1ccc(OC)c(/C=N/NC(=O)C(=O)N2CCCCCC2)c1,i,i,i,-9,0.14,i
O=C(C(Sc1ccccc1)c1ccc(Br)cc1)N1CCOCC1 (stereo not drawn),i,i,i,-8,-5.8*,i
O=C(NC(=S)Nc1ccccc1N1CCCCC1)c1cccs1,i,i,12*,7.5*,-0.38,i
CNC(=S)N1CCN(C(=O)C2CCCO2)CC1 (stereo not drawn),i,i,i,-9,-0.58,i
CC(C)[C@H](NC(=O)C1CCN(C(=O)[C@@H]2CCCN2)CC1)C(=O)NCc1ccc(F)cc1,i,i,i,-7,-0.59,i
CC(=O)c1ccc(-c2nnc(CCC(=O)N(C)Cc3cccc4cnccc34)o2)s1,i,i,i,-14,0.38,i
CCc1ccc(-c2nc(SCC(=O)N3CCOCC3)n[nH]2)cc1,i,i,i,10*,-1.4,i
Nc1nc2c(s1)COc1ccccc1-2,i,i,i,-5,-0.19,i
CC(C)c1nc(=S)c2ccccc2[nH]1,i,i,i,-4,0.73,i
CCc1nc2ccccc2c(C(=O)OCC(=O)NC(=O)c2cccn2C)c1C,i,i,i,-14,-0.52,i
Cc1cc(Br)ccc1NC(=O)CNC(=O)Cn1ncc(Cl)c(Cl)c1=O,i,i,i,4.7*,1.4,i
Cc1c(C(=O)N2CCN(c3ccccc3)CC2)oc2c(Cl)cccc12,-9.9*,nt,nt,nt,nt,nt
CCOc1cccc2cc(-c3cn4cc(C)ccc4n3)c(=O)oc12,i,i,i,10*,-1.2,i
CC(=O)Nc1cccc(-c2cnc(N)c(C(=O)c3cccnc3)n2)c1,i,nt,nt,nt,nt,nt
CCOC(=O)c1ccc(NC(=S)Nc2ccc(C)cc2)cc1,i,i,i,-16,0.79,i
NC(=O)N/N=C/c1ccc(-c2cccc(C(F)(F)F)c2)o1,i,i,i,-18,0.01,i
SMILES,KCNK3 inh,KCNK9 inh,KCNQ1 act,hERG protect,Kir21 block,KCNQ1 block
COc1cccc(NC(=O)c2oc3ccccc3c2NC(=O)c2ccc3c(c2)OCO3)c1,i,-7.9*,i,-13,0.28,i
O=c1[nH]cc(S(=O)(=O)N2CCN(c3cccc(C(F)(F)F)c3)CC2)c(=O)[nH]1,i,i,i,-19,1.5,i
CCN(CC)CCN1C(=O)/C(=C\c2ccc(Cl)c([N+](=O)[O-])c2)SC1=Nc1ccc(OC)cc1,i,i,i,-19,1.4,i
CC(C)Cc1nnc(NC(=O)CN2C(=O)c3ccccc3C2=O)s1,i,i,i,-17,-0.68,i
COc1ccc2nc(NC(=S)NC(=O)c3ccco3)sc2c1,i,i,25*,31*,-0.16,i
Cc1cc(C(=O)CSc2nc3ccccc3c(=O)n2C)c(C)n1Cc1ccc2c(c1)OCO2,i,-7.9*,i,-26,-0.05,i
O=C(NC(=S)N(Cc1ccccc1)Cc1ccccc1)c1ccccc1F,i,i,13*,16*,-0.3,i
O=c1c2cccnc2n(-c2ccccc2)n1Cc1ccc(Cl)cc1,i,i,14*,-8,0,i
COc1ccc(S(=O)(=O)N2CCOCC2)cc1C(=O)N1CCCC1,i,i,i,-4,-1.5,i
Fc1ccc(C(CCNCc2ccccn2)c2ccc(Cl)cc2)cc1 (stereo not drawn),i,i,i,-19,-6.4*,i
CCOC(=O)c1c(C)oc2ccc(OCC(N)=O)cc12,i,i,i,-2,-1.3,i
CCCCCCCC/C=C\CCCCCCCC(=O)O,i,i,i,13*,1.4,i
Cc1ccc(-c2nc(CSCC(=O)N3CCN(c4ccccn4)CC3)c(C)o2)cc1,-8.9*,i,i,-18,-0.17,i
COc1ccc(CCNC(=O)COC(=O)CCC(=O)c2ccc(F)cc2)cc1,i,i,i,-11,-1.4,i
COc1ccccc1/C=C1\SC(=S)N(CCC(=O)NNC(=O)c2ccccc2O)C1=O,i,i,i,-28,1.5,6*
COc1ccc([C@@H]2C[C@H](c3ccccc3)Oc3cc(OC)c(OC)c(OC)c32)cc1,i,-6.8*,i,-16,0.24,i
COc1cc(NC(=O)COc2cc(O)c3c(c2)OC(C)(C)CC3=O)cc(OC)c1OC,i,i,i,-28,0.02,9*
COc1cccc(NC(=S)NCCN2CCOCC2)c1,i,i,12*,-12,-1.4,i
Cn1nnnc1SCC(=O)NC1CCCc2ccccc21 (stereo not drawn),i,i,i,6.3*,0.32,i
CNC(=S)Nc1cccc(S(=O)(=O)NCc2ccco2)c1,i,nt,nt,nt,nt,nt
CCOC(=O)CN1C=C(c2ccc3ccccc3n2)C(C[N+](=O)[O-])c2ccccc21 (stereo not drawn),i,i,i,-26,-4.6,11*
